According to ChEMBL document CHEMBL5335845, “Discovery of GLPG2737, a Potent Type 2 Corrector of CFTR for the Treatment of Cystic Fibrosis in Combination with a Potentiator and a Type 1 Co-corrector” (J Med Chem, 2024):
Converted amounts (≈) assume the structure as drawn. Blank lines part the entries; values can stand above or below the molecule they belong to.

Key:
[1] = Metabolic stability in rat liver microsomes assessed as unbound intrinsic clearance at 1 uM incubated for 30 mins by LC-MS/MS analysis; format: ADME, Microsome; conditions: 0.5 h
[2] = Metabolic stability in human liver microsomes assessed as unbound intrinsic clearance at 1 uM incubated for 30 mins by LC-MS/MS analysis; format: ADME, Microsome; conditions: 0.5 h
[3] = Metabolic stability in rat hepatocyte assessed as unbound intrinsic clearance at 1 uM incubated for 180 mins by LC-MS/MS analysis; format: ADME, cell-based; conditions: hepatocytes, 3 h
[4] = Metabolic stability in human hepatocyte assessed as unbound intrinsic clearance at 1 uM incubated for 180 mins by LC-MS/MS analysis; format: ADME, cell-based; conditions: hepatocytes, 3 h
Cytochrome P450 3A4 [5] = target: T1, Cytochrome P450 3A4 (Homo sapiens, UniProt P08684); assay: Inhibition of CYP3A4 in human liver microsomes using testosterone as substrate in presence of NADPH by LC/MS/MS analysis; format: ADME, Microsome
[6] = Half life in Sprague-Dawley rat at 0.1 mg/kg, iv measured upto 24 hrs by LC-MS/MS analysis; format: ADME, organism-based; conditions: in vivo
Summary of the method: (§1)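 Male Sprague–Dawley rats (6–8 weeks), iv tail-vein bolus 0.1 mg/kg in PEG200/water 60/40, or oral gavage 5 mg/kg suspension in 0.5% MC after ≥12 h fast; plasma (Li-heparin) sampled to 24 h, n = 3 per route, LC-MS/MS; noncompartmental analysis.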

[7] = Thermodynamic solubility of the compound at pH 7.4 measured after 24 hrs by LC-MS/MS analysis; format: physicochemical; conditions: buffer, read-out: Therm_solubility
Summary of the method: (§2)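 Solid compound at 1 mg/mL in fasted simulated gastric fluid or pH 7.4 buffer, stirred 24 h at room temperature, centrifuged and filtered, diluted and quantified by LC-MS/MS against standard curve.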

[8] = Apparent permeability from apical to basolateral side in MDCKII-MDR1 cells at 10 uM measured after 1 hr by LC-MS/MS analysis; format: ADME, cell-based, Canis lupus familiaris; conditions: dog, MDCK-MDR1
[9] = Plasma protein binding in human at 5 uM measured after 4 hrs under shaking by LC-MS/MS analysis; format: ADME, cell-free; conditions: read-out: PPB (converted)
Summary of the method: (§3)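 Equilibrium dialysis of compound 5 μM (0.5% DMSO) in plasma against PBS pH 7.4, 4 h at 37 °C with shaking; matrix-matched samples, acetonitrile precipitation, LC-MS/MS; % bound from plasma and buffer peak areas.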

[10] = Plasma clearance in Beagle dog iv measured upto 24 hrs by LC-MS/MS analysis
[11] = Unbound clearance in Sprague-Dawley rat at 5 mg/kg, po or 0.1 mg/kg, iv measured upto 24 hrs by LC-MS/MS analysis; format: ADME, organism-based; conditions: in vivo; summary of the method: as §1
[12] = Plasma protein binding in rat at 5 uM measured after 4 hrs under shaking by LC-MS/MS analysis; format: ADME, cell-free; conditions: read-out: PPB (converted); summary of the method: as §3
[13] = Thermodynamic solubility of the compound in fasted simulated gastric fluid measured after 24 hrs by LC-MS/MS analysis; format: physicochemical; conditions: read-out: Therm_solubility; summary of the method: as §2
[14] = Intestinal permeability across apical to basolateral side in human Caco-2 cells at 10 uM measured after 1 hr by LC-MS/MS analysis; format: ADME, cell-based; conditions: read-out: permeability
[15] = Metabolic stability in dog hepatocyte assessed as unbound intrinsic clearance at 1 uM incubated for 180 mins by LC-MS/MS analysis; format: ADME, cell-based, Canis lupus familiaris; conditions: hepatocytes, 3 h
Sigma receptor = Sigma receptor (Homo sapiens, UniProt Q99720+Q5BJF2); assay: Inhibition of human Sigma receptor; format: protein assay
Summary of the method: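 Radioligand binding panel: displacement of cognate radioligand from human H1 or Sigma receptor, IC50 determined.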

Cytochrome P450 3A4 [16] = target: T1, Cytochrome P450 3A4; assay: Inhibition of CYP3A4 in human liver microsomes using midazolam as substrate in presence of NADPH by LC/MS/MS analysis; format: ADME, Microsome
[17] = Plasma clearance in Sprague-Dawley rat at 5 mg/kg, po or 0.1 mg/kg, iv measured upto 24 hrs by LC-MS/MS analysis; format: ADME, organism-based; conditions: in vivo; summary of the method: as §1
[18] = Plasma protein binding in dog at 5 uM measured after 4 hrs under shaking by LC-MS/MS analysis; format: ADME, cell-free, Canis lupus familiaris; conditions: read-out: PPB (converted); summary of the method: as §3
[19] = Volume of distribution at steady state in Beagle dog at 5 mg/kg, po or 0.1 mg/kg, iv measured upto 24 hrs by LC-MS/MS analysis; format: ADME, organism-based, Canis lupus familiaris; conditions: in vivo
[20] = target: Voltage-gated inwardly rectifying potassium channel KCNH2 (Homo sapiens, UniProt Q12809); assay: Inhibition of human ERG by manual patch clamp test; format: toxicity
Cytochrome P450 3A4 [21] = target: T1, Cytochrome P450 3A4; assay: Induction of CYP3A4 in human hepatocytes assessed as mRNA at 10 uM after 72 hrs by qPCR analysis relative to rifampicin; format: ADME, cell-based, Hepatocyte
Summary of the method: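 Single-donor cryopreserved human hepatocytes, 0.1 × 10^6 cells/well, exposed to 10 μM compound (0.1% DMSO) in triplicate for 72 h with daily renewal; RNA RT-qPCR for CYP3A4 vs endogenous control, 2^-ΔΔCT relative to vehicle, expressed as % of 10 μM rifampicin.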

[22] = Volume of distribution at steady state in Sprague-Dawley rat at 5 mg/kg, po or 0.1 mg/kg, iv measured upto 24 hrs by LC-MS/MS analysis; format: ADME, organism-based; conditions: in vivo; summary of the method: as §1
[23] = Genotoxicity in Salmonella typhimurium by Ames test; format: toxicity; conditions: salmonella enterica subsp. enterica serovar typhimurium
[24] = Unbound clearance in Beagle dog at 5 mg/kg, po measured upto 24 hrs by LC-MS/MS analysis; format: ADME, organism-based, Canis lupus familiaris; conditions: in vivo
Summary of the method: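 Male Beagle dogs (n = 3), iv 10 min […], then after 3-day washout oral gavage 5 or 1 mg/kg in PEG400/0.5% MC or 0.5% MC after ≥12 h fast; jugular or cephalic blood (Li-heparin) to 24 h, plasma by LC-MS/MS.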

[25] = Half life in Beagle dog at 0.1 mg/kg, iv measured upto 24 hrs by LC-MS/MS analysis; format: ADME, organism-based, Canis lupus familiaris; conditions: in vivo
[26] = Clearance in Sprague-Dawley rat at 1 mg/kg, iv measured after 24 hrs by LC-MS/MS analysis; format: ADME, organism-based; conditions: in vivo

T1 sequence (P08684 whole entry): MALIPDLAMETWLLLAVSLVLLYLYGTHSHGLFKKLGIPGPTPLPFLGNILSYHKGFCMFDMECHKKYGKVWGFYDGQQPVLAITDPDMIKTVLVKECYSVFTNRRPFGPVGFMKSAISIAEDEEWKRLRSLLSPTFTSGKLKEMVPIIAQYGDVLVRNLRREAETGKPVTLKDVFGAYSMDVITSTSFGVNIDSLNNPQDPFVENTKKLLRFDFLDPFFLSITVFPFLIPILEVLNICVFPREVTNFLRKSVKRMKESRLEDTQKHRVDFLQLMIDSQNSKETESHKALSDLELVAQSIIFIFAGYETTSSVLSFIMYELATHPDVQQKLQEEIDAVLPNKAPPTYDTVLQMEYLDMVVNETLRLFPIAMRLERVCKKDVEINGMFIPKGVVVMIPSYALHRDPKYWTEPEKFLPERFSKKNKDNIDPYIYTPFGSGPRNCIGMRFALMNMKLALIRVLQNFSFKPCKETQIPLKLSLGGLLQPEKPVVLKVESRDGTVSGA
Chain of Voltage-gated inwardly rectifying potassium channel KCNH2 (Q12809 whole entry): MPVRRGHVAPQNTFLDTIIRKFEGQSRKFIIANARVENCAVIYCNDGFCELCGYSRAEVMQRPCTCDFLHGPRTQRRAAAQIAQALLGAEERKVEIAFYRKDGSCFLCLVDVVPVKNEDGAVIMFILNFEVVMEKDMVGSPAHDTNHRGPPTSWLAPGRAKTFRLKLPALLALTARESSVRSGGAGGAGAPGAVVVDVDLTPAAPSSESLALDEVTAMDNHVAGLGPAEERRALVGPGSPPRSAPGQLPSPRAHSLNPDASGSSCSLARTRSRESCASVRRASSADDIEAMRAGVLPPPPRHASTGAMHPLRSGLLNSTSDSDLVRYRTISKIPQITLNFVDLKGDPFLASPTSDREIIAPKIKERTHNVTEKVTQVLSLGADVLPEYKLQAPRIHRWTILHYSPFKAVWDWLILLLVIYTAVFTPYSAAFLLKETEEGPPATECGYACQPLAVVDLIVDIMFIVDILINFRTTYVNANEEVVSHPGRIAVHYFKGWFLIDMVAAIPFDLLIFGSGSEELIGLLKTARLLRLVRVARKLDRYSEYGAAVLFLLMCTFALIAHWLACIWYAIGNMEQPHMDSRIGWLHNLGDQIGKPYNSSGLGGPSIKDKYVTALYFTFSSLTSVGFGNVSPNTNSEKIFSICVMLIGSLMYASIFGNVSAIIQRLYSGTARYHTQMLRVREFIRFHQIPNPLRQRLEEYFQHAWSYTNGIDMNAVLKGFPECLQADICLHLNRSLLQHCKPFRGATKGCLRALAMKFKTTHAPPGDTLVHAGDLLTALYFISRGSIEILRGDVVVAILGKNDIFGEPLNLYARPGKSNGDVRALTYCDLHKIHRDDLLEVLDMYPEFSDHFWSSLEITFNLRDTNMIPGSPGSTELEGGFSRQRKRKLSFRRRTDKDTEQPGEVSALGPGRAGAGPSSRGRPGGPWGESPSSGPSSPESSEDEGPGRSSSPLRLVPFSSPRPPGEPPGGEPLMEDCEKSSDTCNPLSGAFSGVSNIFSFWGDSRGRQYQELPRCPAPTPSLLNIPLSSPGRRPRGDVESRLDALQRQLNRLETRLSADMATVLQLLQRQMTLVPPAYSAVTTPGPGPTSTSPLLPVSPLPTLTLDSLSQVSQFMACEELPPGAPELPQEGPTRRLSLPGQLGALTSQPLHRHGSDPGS

CL free [1]: 180 mL/min/kg
CL free [2]: 173 mL/min/kg
CL free [3]: 305 mL/min/kg
Compound: COc1ccc(-c2cc(C(=O)O)nc3c2c(C)nn3-c2ccccc2)cc1

CL free [1]: 182 mL/min/kg
CL free [2]: < 59.8 mL/min/kg
CL free [3]: 263 mL/min/kg
Compound: COc1ccc(-c2cc(C(=O)O)nc3c2c(C)nn3-c2ccc(C)cc2)cc1

CL free [1]: < 43.3 mL/min/kg
CL free [2]: < 28.3 mL/min/kg
CL free [4]: < 45.7 mL/min/kg
CL free [3]: 67 mL/min/kg
Compound: Cc1nn(-c2ccccc2)c2nc(C(=O)O)cc(-c3ccc(N4CCOCC4)cc3)c12

IC50 (Cytochrome P450 3A4 [5]): > 100 µM
half-life [6]: 3.45 h
solubility thermodynamic at 24 h [7]: 9.9 µg/mL (≈ 18.7 µM)
Papp A→B at 1 h, 10 µM [8]: 5.45 ×10⁻⁶ cm/s
fraction unbound at 4 h, 5 µM [9]: 0.02
clearance [10]: 3.5 mL/min/kg
CL free [11]: 333 mL/min/kg
fraction unbound at 4 h, 5 µM [12]: 0.016
solubility thermodynamic at 24 h [13]: 10.9 µg/mL (≈ 20.5 µM)
Papp A→B at 1 h, 10 µM [14]: 24.5 ×10⁻⁶ cm/s
CL free [15]: < 24.8 mL/min/kg
IC50 (Sigma receptor): 0.36 µM
IC50 (Cytochrome P450 3A4 [16]): > 100 µM
CL [17]: 5.33 mL/min/kg
fraction unbound at 4 h, 5 µM [18]: 0.025
Vdss [19]: 1.37 L/kg
CL free [4]: < 12.8 mL/min/kg
CL free [3]: 66.2 mL/min/kg
Activity (Cytochrome P450 3A4 [21]): 4%
Vdss [22]: 1.38 L/kg
CL free [24]: 178 mL/min/kg
half-life [25]: 5.4 h
Compound: COC1CCN(c2cc(C(=O)NS(=O)(=O)N(C)C)nc3c2c(C2CCC2)nn3-c2ccc(F)cc2)CC1
inhibition (INH) [20]: Not Active
Activity [23]: Non-Toxic

CL free [15]: 31.7 mL/min/kg
CL [17]: 3.17 mL/min/kg
CL free [4]: < 11 mL/min/kg
CL free [3]: 49 mL/min/kg
Compound: CN(C)S(=O)(=O)NC(=O)c1cc(N2CCC(N3CCOCC3)CC2)c2c(C3CCC3)nn(-c3ccc(F)cc3)c2n1

CL free [3]: < 11.5 mL/min/kg
Activity (Cytochrome P450 3A4 [21]): 9%
Compound: CS(=O)(=O)NC(=O)c1cc(N2CCC(N3CCOCC3)CC2)c2c(C3CCC3)nn(-c3ccc(F)cc3)c2n1

CL [26]: 0.41 mL/min/kg
Compound: CS(=O)(=O)NC(=O)c1cc(-c2ccc(N3CCC(C#N)CC3)nc2)c2c(C3CCC3)nn(-c3ccccc3)c2n1

CL [26]: 3.3 mL/min/kg
Compound: O=C(O)c1cc(-c2ccc(N3CCOCC3)cc2)c2c(C3CCC3)nn(-c3ccccc3)c2n1
